Data set [1] concerns Rattus norvegicus. Nature of the data set: Antidiabetic activity in ZDF rat assessed as triglyceride level at 0.1 mg/kg, po QD for 40 days (reference value: 618+/-52 mg/dL). The class given is functional.
Data set [2] deals with Rattus norvegicus. Nature of the data set: Antidiabetic activity in ZDF rat assessed as adiponectin level at 3 mg/kg, po QD for 40 days (reference value: 11.9+/-1.5 ug/ml). The format is functional.
A short description of data set [3]: AUC in SHR rat at 10 mg/kg, po. The format is ADME, organism-based. Also on record: dose 10 mg/kg, route oral. The following applies: plasma. In outline:
(§1)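 SHR received a single oral dose of 1, 3 or 10 mg/kg. Systemic exposure was determined as plasma Cmax and AUC.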

Data set [4] concerns the target T1, Type-1 angiotensin II receptor (Homo sapiens, UniProt P30556).
T1 sequence (P30556 whole entry): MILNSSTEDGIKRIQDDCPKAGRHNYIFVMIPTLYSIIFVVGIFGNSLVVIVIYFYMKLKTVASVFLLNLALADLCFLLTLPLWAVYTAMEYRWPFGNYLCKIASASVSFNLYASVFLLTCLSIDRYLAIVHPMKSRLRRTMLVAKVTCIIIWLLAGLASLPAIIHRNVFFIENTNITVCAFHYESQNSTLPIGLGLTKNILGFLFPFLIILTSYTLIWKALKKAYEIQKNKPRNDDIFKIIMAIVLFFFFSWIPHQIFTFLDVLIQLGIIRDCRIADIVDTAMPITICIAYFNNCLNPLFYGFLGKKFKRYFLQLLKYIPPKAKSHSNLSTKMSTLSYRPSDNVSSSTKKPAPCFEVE
Nature of the data set: Displacement of [125I]Tyr4-Sar1,Ile8-Angiotensin II from human Angiotensin 1 receptor after 60 mins by scintillation counting. A general note: Displacement assays read how much labelled ligand stays bound in the presence of the test substance.

Data set [5] concerns the target T2, Peroxisome proliferator-activated receptor gamma (Homo sapiens, UniProt P37231).
T2 sequence (P37231 whole entry): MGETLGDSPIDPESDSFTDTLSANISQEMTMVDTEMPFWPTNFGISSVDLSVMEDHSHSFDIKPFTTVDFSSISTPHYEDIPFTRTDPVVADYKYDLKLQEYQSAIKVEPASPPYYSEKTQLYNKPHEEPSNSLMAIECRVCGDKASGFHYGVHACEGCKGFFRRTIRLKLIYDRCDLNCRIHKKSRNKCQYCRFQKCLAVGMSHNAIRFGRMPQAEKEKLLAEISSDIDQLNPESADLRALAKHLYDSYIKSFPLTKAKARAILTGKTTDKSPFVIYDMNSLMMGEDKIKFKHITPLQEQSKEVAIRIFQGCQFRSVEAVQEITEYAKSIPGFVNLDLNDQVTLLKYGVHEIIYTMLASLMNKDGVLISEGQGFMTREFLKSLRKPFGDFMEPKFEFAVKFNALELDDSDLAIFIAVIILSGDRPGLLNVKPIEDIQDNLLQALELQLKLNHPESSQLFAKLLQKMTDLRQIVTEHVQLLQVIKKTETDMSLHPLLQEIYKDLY
Nature of the data set: Partial agonist activity at human PPARgamma-LBD/Gal4 DNA binding domain by transactivation assay.

A short description of data set [6]: Cmax in SHR rat at 3 mg/kg, po. The format is ADME, organism-based. Also noted: dose 3 mg/kg, route oral. As to conditions: in vivo. In short, it runs like this: as §1
The subject of data set [7] is Rattus norvegicus. Nature of the data set: Antihypertensive activity in SHR rat assessed as induction of reflex tachycardia at 10 mg/kg, po single dose measured 4 to 8 hrs post dosing.
The nature of data set [8]: AUC in SHR rat at 3 mg/kg, po. The class given is ADME, organism-based. Also on record: dose 3 mg/kg, route oral. As to conditions: plasma. In outline:
as §1

Data set [9] deals with Rattus norvegicus. Nature of the data set: Antidiabetic activity in ZDF rat assessed as triglyceride level at 100 mg/kg, po QD for 40 days (reference value: 618+/-52 mg/dL). The format is functional.
The nature of data set [10]: AUC in ZDF rat at 10 mg/kg, po. Also on record: dose 10 mg/kg, route oral. The format is ADME, organism-based. The following applies: plasma. In outline:
(§2)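 Male ZDF rats; satellite animals outside the efficacy groups were given oral doses of 3, 10 or 100 mg/kg. Plasma Cmax and AUC were calculated from these animals.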

In data set [11] the test system is Rattus norvegicus. Nature of the data set: Antidiabetic activity in ZDF rat assessed as adiponectin level at 0.1 mg/kg, po QD for 40 days (reference value: 11.9+/-1.5 ug/ml). The format is functional.
Data set [12] deals with Rattus norvegicus. Nature of the data set: Antidiabetic activity in ZDF rat assessed as triglyceride level at 10 mg/kg, po QD for 40 days (reference value: 618+/-52 mg/dL). The format is functional.
For data set [13], the system named is Rattus norvegicus. Nature of the data set: Antidiabetic activity in ZDF rat assessed as blood glucose level at 1 mg/kg, po QD for 40 days (reference value: 771+/-60 mg/dL). The class given is functional.
The target of data set [14] is T3, Peroxisome proliferator-activated receptor delta (Homo sapiens) (UniProt Q03181).
T3 sequence (whole entry): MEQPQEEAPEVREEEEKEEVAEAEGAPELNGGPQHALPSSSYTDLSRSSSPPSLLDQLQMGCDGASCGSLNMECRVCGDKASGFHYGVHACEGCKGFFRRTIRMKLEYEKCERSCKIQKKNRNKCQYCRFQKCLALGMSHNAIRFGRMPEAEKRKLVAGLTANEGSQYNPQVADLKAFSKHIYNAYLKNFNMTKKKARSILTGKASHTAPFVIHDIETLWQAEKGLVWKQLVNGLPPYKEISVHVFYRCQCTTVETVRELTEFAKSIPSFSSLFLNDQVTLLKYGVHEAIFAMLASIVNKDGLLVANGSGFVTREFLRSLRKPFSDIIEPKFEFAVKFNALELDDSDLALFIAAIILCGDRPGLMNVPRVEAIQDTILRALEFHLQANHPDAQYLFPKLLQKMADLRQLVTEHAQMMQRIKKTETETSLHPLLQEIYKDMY
Nature of the data set: Transactivation of human PPARbeta.

For data set [15], the system named is Rattus norvegicus. Nature of the data set: Antihypertensive activity in SHR rat assessed as decrease in arterial blood pressure at 0.3 to 10 mg/kg, po administered as single dose measured after 20 hrs. The format is functional, organism-based. The following applies: Artery. In outline: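 SHR carried aortic radiotelemetry transmitters implanted under Telazol anesthesia and recovered for at least 1 week. Rats were randomized by 2 h baseline mean BP. Each received vehicle by oral gavage on Day 0 and a single drug dose (0.3–10 mg/kg) on Day 1, with BP followed 20 h each day. The change was taken as Day 1 minus Day 0, n = 8/group.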

A short description of data set [16]: Clearance in rat at 1 mg/kg, iv. The following applies: in vivo. Also noted: dose 1 mg/kg, route intravenous. The format is ADME, organism-based.
Data set [17] concerns Rattus norvegicus. Nature of the data set: Antidiabetic activity in ZDF rat assessed as body weight gain at 100 mg/kg, po QD for 40 days (reference value: 133+/-9 g). The class given is functional. In outline:
(§3)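 Male ZDF rats, starting at about 6 weeks old, were dosed orally once daily for 40 days in 1.5% CMC/0.2% Tween 20 suspension, n = 8/group. Body weight was followed over the study. Gain was calculated per animal from day 0 to day 40 and compared with vehicle and pioglitazone (3 mg/kg) groups. Data are mean ± SEM.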

Data set [18] concerns Rattus norvegicus. Nature of the data set: Antidiabetic activity in ZDF rat assessed as body weight gain at 3 mg/kg, po QD for 40 days (reference value: 133+/-9 g). The format is functional. In outline:
as §3

A short description of data set [19]: Cmax in ZDF rat at 3 mg/kg, po. Also on record: dose 3 mg/kg, route oral. The class given is ADME, organism-based. As to conditions: in vivo. In short, it runs like this:
as §2

Data set [20] relates to Rattus norvegicus. Nature of the data set: Antidiabetic activity in ZDF rat assessed as blood glucose level at 100 mg/kg, po QD for 40 days (reference value: 771+/-60 mg/dL). The class given is functional.
Data set [21] concerns Rattus norvegicus. Nature of the data set: Antidiabetic activity in ZDF rat assessed as blood glucose level at 30 mg/kg, po QD for 40 days (reference value: 771+/-60 mg/dL). The class given is functional.

The structures appear in SMILES notation. Active and inactive are the calls of the source. The calls are words filed in the database; no cut-off is given here.

A word on the AUC: it is the area under the concentration-time curve, a measure of exposure. Read a high AUC as high exposure. Usually IC50 stands for the midpoint of a concentration-inhibition curve. A low value points to higher potency. For orientation: EC50 means the concentration giving half of the maximal effect. What is called Cmax is the maximum level reached in the sampled fluid or tissue. Usually clearance stands for a measure of how efficiently the substance is removed, as volume per time. High values mean a high capacity for elimination, low ones a low capacity for elimination. Turning to `CCc1nc2c(C)cc(CC(C)C)nc2n1[C@H]1CCc2cc(-c3ccccc3-c3nnn[nH]3)ccc21`, the Activity in the data set with Rattus norvegicus [1] was 559 mg/dL; with Rattus norvegicus [2], 11.4 µg/mL; with Rattus norvegicus [9] it was 151 mg/dL; in the data set with Rattus norvegicus [11], 9.9 µg/mL; in the data set with Rattus norvegicus [12], 393 mg/dL; with Rattus norvegicus [13], 612 mg/dL. Besides, the Activity was 202 g in the data set on Rattus norvegicus [17], 159 g with Rattus norvegicus [18], 116 mg/dL with Rattus norvegicus [20] and 140 mg/dL in the data set on Rattus norvegicus [21]. For the same compound, the AUC in data set [3] is 6830 ng·h/mL; in [8] it was 1280 ng·h/mL; in data set [10], 28000 ng·h/mL. This compound yielded an IC50 in [4] of 1.6 nM. Further, in data set [5], the EC50 stood at 212 nM. Further, the highest concentration (Cmax) came to 283 ng/mL in [6] and 267 ng/mL in [19]. The result with Rattus norvegicus [7] and in the data set with Rattus norvegicus [15] was Active. Also, the outcome in data set [14] was inactive. In data set [16], this compound had a clearance of 14 mL/min/kg.

These data come from ChEMBL document CHEMBL1800018, “Discovery of a series of imidazo[4,5-b]pyridines with dual activity at angiotensin II type 1 receptor and peroxisome proliferator-activated receptor-γ” (J Med Chem, 2011).
